Calls of active or inactive are those of the source. The rule behind the calls is not given here.
Legend:
[1] = Cytotoxicity against human HT-29 cells assessed as cell survival at 5 uM after 8 hrs by alamar blue assay relative to control; type: cell-based; details: read-out: Survival
Outline: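 Cells cultured overnight, then exposed to compound at 5 μM for 8 h. Viability read by Alamar Blue per kit instructions. Table reports n=3.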

[2] = target: Cystic fibrosis transmembrane conductance regulator (Homo sapiens) (UniProt P13569); assay: Inhibition of human wild type CFTR expressed in FRT cells co-expressing halide sensitive YFP-H148Q assessed as reduction in forskolin induced cAMP activated chloride conductance by measuring decrease in iodide influx after 15 mins by fluorescence assay; type: cell-based
Outline: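 FRT cells co-expressing YFP and wild-type CFTR, washed with PBS. Incubated 15 min with compound in PBS containing 20 μM forskolin. Plate reader baseline 2 s, then 12 s after rapid addition of I⁻-containing solution; initial I⁻ influx rate computed.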

[3] = Metabolic stability in rat liver microsomes assessed as compound remaining in presence of NADPH at 10 uM after 180 mins by LC/MS analysis; type: ADME, microsome; details: read-out: Stability
Outline: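 10 μM compound shaken at 37 °C with rat liver microsomes (1 mg protein/mL) in 100 mM potassium phosphate buffer with 1 mM NADPH, sampled at 2–180 min. Quenched on ice with ice-cold ethyl acetate, centrifuged, supernatant dried and redissolved. Parent compound quantified by C₁₈ reverse-phase LC/MS (5–95% acetonitrile gradient); mean ± SEM, n=3.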

[4] = Kinetic aqueous solubility of compound in PBS by titration method; type: physicochemical; details: buffer
Outline: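 Increasing quantities of a 30 mM DMSO stock added to 2 mL aliquots of PBS. Kinetic solubility taken from the titration point.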

[5] = target: T1, Anoctamin-1 (Mus musculus) (UniProt Q8BHY3); assay: Inhibition of TMEM16A in CD1 mouse ileum assessed as reduction in intestinal smooth muscle contraction
T1 sequence (whole entry): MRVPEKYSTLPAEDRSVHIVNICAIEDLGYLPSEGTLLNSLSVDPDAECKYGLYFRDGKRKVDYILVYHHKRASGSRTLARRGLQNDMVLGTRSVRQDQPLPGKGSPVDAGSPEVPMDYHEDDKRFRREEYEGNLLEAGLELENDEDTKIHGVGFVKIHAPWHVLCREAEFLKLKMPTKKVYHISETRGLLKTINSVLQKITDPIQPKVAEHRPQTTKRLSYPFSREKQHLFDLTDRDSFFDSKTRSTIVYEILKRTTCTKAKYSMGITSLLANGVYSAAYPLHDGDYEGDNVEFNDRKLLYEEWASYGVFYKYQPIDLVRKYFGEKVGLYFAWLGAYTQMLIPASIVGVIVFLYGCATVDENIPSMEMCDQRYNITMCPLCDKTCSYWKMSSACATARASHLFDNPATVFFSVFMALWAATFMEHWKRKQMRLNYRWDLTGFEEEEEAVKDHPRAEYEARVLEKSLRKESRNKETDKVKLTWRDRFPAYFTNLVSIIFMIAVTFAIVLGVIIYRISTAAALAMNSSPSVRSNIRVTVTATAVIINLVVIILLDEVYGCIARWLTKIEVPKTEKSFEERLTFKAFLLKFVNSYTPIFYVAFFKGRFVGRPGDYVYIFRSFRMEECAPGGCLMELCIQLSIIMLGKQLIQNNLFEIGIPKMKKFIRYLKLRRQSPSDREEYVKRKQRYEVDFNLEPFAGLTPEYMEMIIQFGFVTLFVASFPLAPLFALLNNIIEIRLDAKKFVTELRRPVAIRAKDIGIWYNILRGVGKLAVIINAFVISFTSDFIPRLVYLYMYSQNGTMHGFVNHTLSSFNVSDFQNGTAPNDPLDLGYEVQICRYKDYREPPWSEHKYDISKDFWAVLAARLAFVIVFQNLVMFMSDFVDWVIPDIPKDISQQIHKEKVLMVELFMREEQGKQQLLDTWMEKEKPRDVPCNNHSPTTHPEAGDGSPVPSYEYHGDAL
Outline: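 Ileal segments of ~2 cm from adult CD1 mice killed by avertin overdose (200 mg/kg), ends tied, mounted on a force transducer. […] Stabilised 60 min at 0.5 g resting tension with changes every 15 min. Compound added to the bath; spontaneous isometric contractions recorded; three separate experiments.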

[6] = Stability of compound in aqueous solution at 100 uM after 1 day by ESI-LCMS analysis; type: physicochemical; details: read-out: Stability
Outline: (§1)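 Duplicate samples of 100 μM compound in H₂O (20% DMSO) with 100 μM 5-chloro-3-phenyl-2,1-benzisoxazole as internal standard. Kept at 25 °C for 3 days and analysed daily by ESI-LCMS for the parent compound and the oxalamic acid degradation product.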

[7] = Stability of compound in aqueous solution at 100 uM after 2 days by ESI-LCMS analysis; type: physicochemical; details: read-out: Stability; outline: as §1
[8] = Stability of compound in DMSO; type: physicochemical
[9] = target: T2, Anoctamin-1 (Homo sapiens) (UniProt Q5XXA6); details: 250 nM
T2 sequence (whole entry): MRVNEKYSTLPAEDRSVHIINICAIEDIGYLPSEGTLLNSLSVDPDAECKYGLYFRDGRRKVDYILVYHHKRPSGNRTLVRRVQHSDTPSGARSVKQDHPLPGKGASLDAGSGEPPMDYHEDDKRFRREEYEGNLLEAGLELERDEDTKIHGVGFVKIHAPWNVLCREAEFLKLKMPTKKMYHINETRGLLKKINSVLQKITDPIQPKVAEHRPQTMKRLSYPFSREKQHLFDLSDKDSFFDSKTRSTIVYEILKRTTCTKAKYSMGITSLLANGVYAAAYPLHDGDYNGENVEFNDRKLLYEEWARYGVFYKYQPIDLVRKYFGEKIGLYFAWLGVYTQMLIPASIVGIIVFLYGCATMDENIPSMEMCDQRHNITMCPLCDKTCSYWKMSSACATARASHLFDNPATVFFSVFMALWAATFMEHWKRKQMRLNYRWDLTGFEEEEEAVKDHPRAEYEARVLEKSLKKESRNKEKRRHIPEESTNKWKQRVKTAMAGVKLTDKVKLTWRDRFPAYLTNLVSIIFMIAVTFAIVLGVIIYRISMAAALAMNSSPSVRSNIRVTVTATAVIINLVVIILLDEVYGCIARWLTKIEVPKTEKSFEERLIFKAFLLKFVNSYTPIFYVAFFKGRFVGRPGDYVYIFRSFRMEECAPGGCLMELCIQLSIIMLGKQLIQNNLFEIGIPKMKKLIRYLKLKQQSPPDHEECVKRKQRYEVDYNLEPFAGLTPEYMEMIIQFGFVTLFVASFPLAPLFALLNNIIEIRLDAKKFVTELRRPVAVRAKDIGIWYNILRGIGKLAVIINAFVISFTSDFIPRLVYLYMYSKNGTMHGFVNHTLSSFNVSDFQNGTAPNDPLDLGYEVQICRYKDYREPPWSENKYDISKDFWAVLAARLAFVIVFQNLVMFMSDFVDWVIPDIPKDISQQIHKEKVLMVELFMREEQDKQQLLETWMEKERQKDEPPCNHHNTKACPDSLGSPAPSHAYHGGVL

[10] = target: T2, Anoctamin-1 (Homo sapiens); details: 250 nM; remark: listed apart in the source
[11] = target: T2, Anoctamin-1 (Homo sapiens); details: 1 uM
[12] = target: T2, Anoctamin-1 (Homo sapiens); details: 1 uM; remark: listed apart in the source
[13] = target: T2, Anoctamin-1 (Homo sapiens); details: 1 uM; remark: listed apart in the source

Chain of Cystic fibrosis transmembrane conductance regulator (Homo sapiens) (P13569 whole entry, looked up): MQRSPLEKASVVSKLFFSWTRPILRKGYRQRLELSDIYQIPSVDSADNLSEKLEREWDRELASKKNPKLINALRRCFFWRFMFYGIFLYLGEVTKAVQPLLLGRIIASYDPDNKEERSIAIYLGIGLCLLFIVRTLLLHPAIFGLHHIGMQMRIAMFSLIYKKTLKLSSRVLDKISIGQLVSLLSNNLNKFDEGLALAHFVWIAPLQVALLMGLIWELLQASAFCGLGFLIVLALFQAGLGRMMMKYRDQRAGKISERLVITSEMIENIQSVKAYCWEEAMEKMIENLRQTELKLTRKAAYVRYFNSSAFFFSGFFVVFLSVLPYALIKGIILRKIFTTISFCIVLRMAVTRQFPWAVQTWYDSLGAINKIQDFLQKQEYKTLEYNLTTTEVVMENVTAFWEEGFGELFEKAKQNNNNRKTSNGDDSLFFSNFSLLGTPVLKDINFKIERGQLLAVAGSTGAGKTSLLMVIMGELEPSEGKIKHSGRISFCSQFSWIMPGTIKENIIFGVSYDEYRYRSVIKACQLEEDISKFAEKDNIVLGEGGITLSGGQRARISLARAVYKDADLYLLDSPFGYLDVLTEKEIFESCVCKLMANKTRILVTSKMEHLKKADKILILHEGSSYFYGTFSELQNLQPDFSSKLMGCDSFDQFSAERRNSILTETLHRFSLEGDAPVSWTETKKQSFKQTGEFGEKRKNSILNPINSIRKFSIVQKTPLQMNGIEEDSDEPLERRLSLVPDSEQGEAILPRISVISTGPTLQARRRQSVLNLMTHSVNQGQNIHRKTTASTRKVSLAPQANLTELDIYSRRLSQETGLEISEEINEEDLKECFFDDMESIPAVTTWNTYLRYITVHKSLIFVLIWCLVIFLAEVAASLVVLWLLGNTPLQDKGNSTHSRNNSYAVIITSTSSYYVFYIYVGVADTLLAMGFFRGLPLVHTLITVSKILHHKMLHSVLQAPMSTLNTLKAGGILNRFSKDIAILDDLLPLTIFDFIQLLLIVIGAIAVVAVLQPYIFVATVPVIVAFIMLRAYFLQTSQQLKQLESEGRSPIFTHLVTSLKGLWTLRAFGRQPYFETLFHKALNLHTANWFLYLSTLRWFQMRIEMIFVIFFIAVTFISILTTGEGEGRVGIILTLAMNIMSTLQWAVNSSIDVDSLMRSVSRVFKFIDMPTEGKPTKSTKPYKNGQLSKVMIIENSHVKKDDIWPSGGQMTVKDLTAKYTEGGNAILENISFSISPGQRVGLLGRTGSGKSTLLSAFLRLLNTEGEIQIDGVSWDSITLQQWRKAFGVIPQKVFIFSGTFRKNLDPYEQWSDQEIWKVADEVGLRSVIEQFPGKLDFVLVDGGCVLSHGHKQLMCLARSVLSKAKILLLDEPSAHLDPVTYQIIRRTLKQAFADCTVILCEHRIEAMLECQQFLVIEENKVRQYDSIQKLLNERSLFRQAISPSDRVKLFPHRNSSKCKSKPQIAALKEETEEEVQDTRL

In the case of Cc1ccccc1NC(=O)c1c(NC(=O)C(F)(F)Br)sc2c1CCCCC2, the viability at 8 h, 5 µM [1] is reported as 97%, the inhibition [2] is reported as “inactive” and the remaining at 3 h, 10 µM [3] is reported as 30%. For the same compound, the Kinetic_solubility [4] was 0.04 mg/mL, the inhibition [5] was “Dose-dependent effect” and the remaining at 24 h, 100 µM [6] was 72%. The remaining at 48 h, 100 µM [7] was 30%, the Stability [8] was over 6 months and the inhibition [9] was “Active”. The inhibition [10] was “inactive”, the inhibition [11] was “Active” and the inhibition [12] was “Active”. For the same compound, the inhibition [13] was “Active”.

From ChEMBL document CHEMBL4014325
